Screening data as filed in PubChem.
NF-kB expr up – NF-kB expression increase, human neuronal cells; NF-kB reporter expression; hits give high values; fold change at 12.5 µM; 190,000 compounds, 1.6% hits; in the data active = fold change above about 3.3
FLuc inh counter – inhibits firefly luciferase, flagging false hits in luciferase inhibition screens; P08659; ATPLite firefly luciferase biochemical luminescence, 10 min; inhibition, % at 10 µM; 200,000 compounds, 1.5% hits;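 active = inhibition above about 50% when tested at 10 µM, limit read from the data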
Target sequence (P08659 whole entry, looked up): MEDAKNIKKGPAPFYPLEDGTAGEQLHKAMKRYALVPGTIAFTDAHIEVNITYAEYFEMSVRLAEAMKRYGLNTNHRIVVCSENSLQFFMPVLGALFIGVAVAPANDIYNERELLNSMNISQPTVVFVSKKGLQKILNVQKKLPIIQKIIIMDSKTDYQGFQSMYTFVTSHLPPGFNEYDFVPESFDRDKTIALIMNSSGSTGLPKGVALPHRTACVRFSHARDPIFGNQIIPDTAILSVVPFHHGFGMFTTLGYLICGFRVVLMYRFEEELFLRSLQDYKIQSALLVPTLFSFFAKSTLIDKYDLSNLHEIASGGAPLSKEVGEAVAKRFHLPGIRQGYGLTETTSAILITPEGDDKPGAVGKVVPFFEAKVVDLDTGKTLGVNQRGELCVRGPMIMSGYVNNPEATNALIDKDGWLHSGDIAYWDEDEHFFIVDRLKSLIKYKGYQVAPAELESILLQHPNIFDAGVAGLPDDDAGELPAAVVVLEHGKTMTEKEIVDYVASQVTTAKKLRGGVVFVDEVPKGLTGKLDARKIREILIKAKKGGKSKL
APP 5'UTR act – activates APP 5'UTR luciferase reporter. SH-SY5Y APP 5'UTR luciferase reporter, luminescence; zero percent = DMSO vehicle wells. activation, % at 2 µM. 190,000 compounds, 1% hits;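 active = activation above a set limit, based on mean plus 3 SD of controls, cut at about 140% in these data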
STAT1 activator – STAT1 signaling activation; AID 932; 200,000 compounds, 2.6% hits; NIH 3T3 STAT1-luciferase reporter, IFN-gamma, luminescence; 100% = IFN-gamma alone, no compound; activation (% of control), % at 5.5 µM;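 active = activation above the screen-wide mean activation plus 3 SD, cut at about 130% in these data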;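 note: raw ratio to IFN-gamma control signal so 100% means no change and 0% no light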
FLuc act counter – firefly luciferase counter-screen for stimulation assays | P08659 | ATPlite luciferase biochemical, luminescence, 10 min; 0 = ATP-free wells, 1 = DMSO control | activation factor at 10 µM | 200,000 tested, under 10 active | AID 1027;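 active = luciferase activation factor, scaled between plate controls, of at least 2 with compound at 10 µM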
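System: luciferase plus luciferin reagent, cell-free; medium: PBS as buffer for the ATP substrate; dosing: test compounds dosed from 2 mM stocks in 100% DMSO; timing: 10 min post-reagent at room temperature; measured by: luminescence measurement of luciferase light output; evaluation: luciferase activation, seen as luminescence increase over controls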
APP 5UTR inh – APP translation inhibition; 190,000 compounds, 0.82% hits; AID 1285; inhibition, % at 2 µM; SH-SY5Y APP 5'UTR-luciferase reporter, luminescence;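 active = inhibition above a set limit, derived from the sample mean plus 3 SD, cut at about 45% in these data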
* hit, by the source's call; . = no result shown. An excerpt weighted towards active compounds, which were near 4.8% of everything screened.

SMILES	NF-kB expr up	FLuc inh counter	APP 5'UTR act	STAT1 activator	FLuc act counter	APP 5UTR inh
Cc1ccccc1CSc1nnc(C)c(=O)n1N	1.04	-2.8	2.2	98.5	1	-2.3
Cn1c(=O)c(C(=O)Nc2ccccn2)c(O)c2ccccc21	4.47*	66.8*	3.5	121.4	0.3	-3.5
CCOC(=O)c1ccc(N=c2scc(C)n2CC)cc1	4.26*	14.5	89.5	124.5	0.9	-89.5
Cc1ccc(OCc2nc(-c3ccccn3)no2)cc1	5.1*	33.3	138.8*	126.9	0.7	-138.8
O=c1c(Cl)c(N2CCCCC2)cnn1-c1nc2ccccc2[nH]1	0.44	96.9*	97.0	34.7	0	-97.0
COc1ccc(-c2nnc(SC(C)C(=O)Nc3c(C)n(C)n(-c4ccccc4)c3=O)o2)cc1 (configuration not stated)	1.1	-2.4	-6.6	101.7	1	6.6
CCC(Cc1ccccc1)NC(=O)C1CCC(CNc2c(N3CCCC3)c(=O)c2=O)CC1 (configuration not stated)	1.05	-8.8	6.2	98.0	1.1	-6.3
CCOc1cc(NC(=O)c2ccccn2)c(OCC)cc1NC(=O)c1cccc(C)c1	0.92	-3.7	-19.8	100.4	1	19.8
CC(C)(C)c1ccc(C(=O)c2c[nH]c(C(=O)O)c2)cc1	0.88	33.2	88.0	142.2*	0.7	-88.0
Oc1ccc(/C=N/N2CCOCC2)c(O)c1O	1.01	15.1	6.3	98.3	0.8	-6.3
O=C(NNC1=NCCC1)C1CC1	1.72	-4.7	9.8	101.1	1	-9.8
CC(C)(C)c1ccc(C(=O)/C=C2\NC(=O)CS2)cc1	6.62*	89.1*	118.7	121.0	0.1	-118.7
Cc1nc2cc(NC(=O)c3ccc(N4C(=O)CCC4=O)cc3)ccc2s1	1.17	7.7	-5.4	85.2	0.9	5.4
CCOC(=O)C1(Cc2cccc(OC)c2)CCCN(C(=O)c2cc(C)[nH]n2)C1 (configuration not stated)	2.55	-2.2	34.4	140.5*	1	-34.4
O=C(Nc1ccc(F)cc1)Nc1ccc(Cl)cn1	2.15	0.6	43.1	117.4	1	-43.1
O=C(N=Nc1c(O)[nH]c2ccccc12)c1cc(NS(=O)(=O)c2cccs2)cc(NS(=O)(=O)c2cccs2)c1	1.04	-3.5	-0.9	103.5	1	0.9
Cc1ccc(Nc2cc(C)nn2-c2nc(C)cc(C)n2)cc1	1.08	-1.7	-6.1	95.1	1	6.1
O=C(NCCN1CCOCC1)c1cc(-c2ccccc2)on1	6.26*	-5.6	28.8	110.4	1.1	-28.8
COc1ccc(/C=N/Nc2nc3ccccc3[nH]2)cc1OC	1.41	36.4	41.8	102.1	0.6	-41.8
Cc1ccc(C2=NC(=O)/C(=C/c3cc(O)c(O)c(Br)c3)S2)cc1	1.19	50.4*	11.4	99.5	0.5	-11.4
O=S(=O)(Nc1cc(Sc2cccc3cccnc23)c(O)c2ccccc12)c1ccc(F)cc1	0.27	-4.6	-78.1	140.6*	1	78.1*
CCS(=O)(=O)NCC(c1cccnc1)N1CCN(c2ccccc2F)CC1 (configuration not stated)	1	-5.8	-7.4	99.3	1.1	7.4
Cc1ccc(OC(=O)c2ccc3nc(C)sc3c2)cc1	2.49	-0.9	82.4	77.9	1	-82.4
CCN(CC)c1ccc(/C=C(\C#N)c2ccccn2)cc1	1.93	84.9*	160.1*	91.8	0.2	-160.1
Cc1cc(C(=O)O)ccc1N/C=C1\CCCC(C)C1=O (configuration not stated)	3.96*	8.3	148.9*	149.6*	0.9	-148.9
SMILES	NF-kB expr up	FLuc inh counter	APP 5'UTR act	STAT1 activator	FLuc act counter	APP 5UTR inh
CC(C)(C)NC(=O)C(c1c[nH]c2ccccc12)N(C(=O)Cn1nnc(-c2ccc(F)cc2)n1)c1cccc(O)c1 (configuration not stated)	1	-2.2	6.6	110.2	1	-6.6
Oc1c(C(c2ccccn2)N2CCCCC2)cc(Cl)c2cccnc12 (configuration not stated)	4.86*	-13.7	14.5	107.1	1.1	-14.5
O=c1c(-c2ccccc2)n[nH]c2ccccc12	3.43*	49.6	111.6	124.4	0.5	-111.7
Cc1cc(CNC(=O)c2cccnc2Cl)c2ccccc2n1	1.12	1.2	-1.8	95.9	1	1.8
O=c1/c(=C\c2cc([N+](=O)[O-])cc([N+](=O)[O-])c2O)sc2nc3ccccc3n12	1.25	2.2	-1.2	97.0	1	1.2
Cc1ccc(CNC(=O)CCC2CCCN(C(=O)c3ccc4c(c3)OCO4)C2)o1 (configuration not stated)	1.5	0.6	-2.9	96.2	1	2.9
NC(=O)c1ccsc1NC(=O)CSc1ccccc1F	1.82	3.5	50.9	111.4	1	-50.9
Cc1ccc(C(=O)Nc2nc(C)c(C)s2)o1	4.03*	39.7	131.6	131.9*	0.6	-131.6
CCOc1ccc(C(=O)Nc2cccc3ncccc23)cc1Br	1.2	5.6	16.3	89.8	0.9	-16.3
C/C(=N\NC(=O)c1ccccc1)c1ccccc1Br	1.88	3.0	27.5	116.5	1	-27.5
O=C(c1n[nH]c2ccccc12)N1CCN(c2ccc(F)cc2)CC1	1.36	-4.7	40.9	104.2	1	-40.9
Cc1ccc(OC(=O)c2cc(=O)c3ccccc3o2)cc1	1.11	45.2	6.3	105.0	0.5	-6.3
CCCNC(=O)c1nnsc1S(=O)(=O)c1ccc(Cl)cc1	1.28	0.4	-94.6	82.5	1	94.6*
CC(C)(C)NC(=O)c1ccc2c(c1)N(CC(=O)N1CCN(c3ccc(F)cc3)CC1)C(=O)C(C)(C)O2	0.85	-7.7	-12.8	92.6	1.1	12.8
O=C(/C=C/c1cccs1)c1ccc(Br)cc1	2.32	60.7*	9.7	104.6	0.4	-9.7
Cc1nc2ccc(-c3nc4cc(N)ccc4o3)cc2[nH]1	1.66	78.5*	-21.5	116.4	0.2	21.5
O=C(Nc1ccc(Cl)cn1)c1cccc(F)c1	3.56*	9.3	54.5	146.1*	0.9	-54.5
Cc1nc2ccc(NC(=O)Cc3ccccc3F)cc2s1	6.77*	54.3*	132.8	141.4*	0.5	-132.8
O=S(=O)(c1ccc(Oc2ccc(Cl)cc2)c(S(=O)(=O)N2CCCCC2)c1)N1CCCCC1	1.19	-9.9	7.6	101.0	1.1	-7.6
O=C(N/N=C/c1cc([N+](=O)[O-])ccc1O)c1ccc2c(c1)OCCO2	1.12	69.7*	1.9	103.5	0.3	-1.9
Cc1oc(-c2ccccc2)cc1C(=O)Nc1ccc2ccccc2c1	1.42	-2.5	5.6	100.0	1	-5.6
CCc1cccc2c(C(=O)C(F)(F)F)cn(CC(=O)N3CCOCC3)c12	1.06	-3.5	60.6	113.2	1	-60.6
O=C(Nc1ccc(Cl)c(Cl)c1)N1CC=CCC1	3.47*	3.8	56.5	127.1	1	-56.5
COc1ccc(NC(=O)c2cc(C(C)C)on2)c(OC)c1	2.62	8.5	53.0	138.4*	0.9	-53.0
COc1nc(-c2ccccc2)nnc1-c1ccccc1	6.17*	35.2	179.9*	155.6*	0.6	-179.9
